Holding throughout (assay type): biochemical
In assay [1] the target is Human mitochondrial RNA polymerase (POLRMT) (Homo sapiens, UniProt O00411). Briefly: POLRMT primer extension. The essentials:
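Reactions contained 200 nM DNA template, 25 nM Atto-425-labelled 12-mer RNA primer and 300 nM human POLRMT. Substrate was 1 mM NTP or 2′-F-NTP, or mixtures from 100:1 to 1:100 (1:1 both 1 mM). Products were resolved by fluorescence anion-exchange HPLC (ex 436/em 485 nm, pH 11 NaBr gradient). Products under 1.0% peak area were called not detected.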

Assay [2] concerns the target DNA polymerase β (Pol-β) (Homo sapiens, UniProt P06746). Briefly: DNA polymerase inhibition assay, Pol-β. To be noted: 1 h, 3H-dTTP incorporation. The gist of the method:
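Reactions contained 25 μM each dATP/dCTP/dGTP, 25 nM TTP plus 1 μCi ³H-TTP, 160 nM template/primer, and serially diluted test nucleotide (0–200 μM). Incubation was 1 h at 37°C. DNA was TCA-precipitated, washed and counted; inhibition was taken from reduced incorporation. ddNTPs served as positive control.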

The target of assay [3] is T1, DNA polymerase γ (Pol-γ) (Homo sapiens, UniProt P54098).
T1 sequence (P54098 1-1239): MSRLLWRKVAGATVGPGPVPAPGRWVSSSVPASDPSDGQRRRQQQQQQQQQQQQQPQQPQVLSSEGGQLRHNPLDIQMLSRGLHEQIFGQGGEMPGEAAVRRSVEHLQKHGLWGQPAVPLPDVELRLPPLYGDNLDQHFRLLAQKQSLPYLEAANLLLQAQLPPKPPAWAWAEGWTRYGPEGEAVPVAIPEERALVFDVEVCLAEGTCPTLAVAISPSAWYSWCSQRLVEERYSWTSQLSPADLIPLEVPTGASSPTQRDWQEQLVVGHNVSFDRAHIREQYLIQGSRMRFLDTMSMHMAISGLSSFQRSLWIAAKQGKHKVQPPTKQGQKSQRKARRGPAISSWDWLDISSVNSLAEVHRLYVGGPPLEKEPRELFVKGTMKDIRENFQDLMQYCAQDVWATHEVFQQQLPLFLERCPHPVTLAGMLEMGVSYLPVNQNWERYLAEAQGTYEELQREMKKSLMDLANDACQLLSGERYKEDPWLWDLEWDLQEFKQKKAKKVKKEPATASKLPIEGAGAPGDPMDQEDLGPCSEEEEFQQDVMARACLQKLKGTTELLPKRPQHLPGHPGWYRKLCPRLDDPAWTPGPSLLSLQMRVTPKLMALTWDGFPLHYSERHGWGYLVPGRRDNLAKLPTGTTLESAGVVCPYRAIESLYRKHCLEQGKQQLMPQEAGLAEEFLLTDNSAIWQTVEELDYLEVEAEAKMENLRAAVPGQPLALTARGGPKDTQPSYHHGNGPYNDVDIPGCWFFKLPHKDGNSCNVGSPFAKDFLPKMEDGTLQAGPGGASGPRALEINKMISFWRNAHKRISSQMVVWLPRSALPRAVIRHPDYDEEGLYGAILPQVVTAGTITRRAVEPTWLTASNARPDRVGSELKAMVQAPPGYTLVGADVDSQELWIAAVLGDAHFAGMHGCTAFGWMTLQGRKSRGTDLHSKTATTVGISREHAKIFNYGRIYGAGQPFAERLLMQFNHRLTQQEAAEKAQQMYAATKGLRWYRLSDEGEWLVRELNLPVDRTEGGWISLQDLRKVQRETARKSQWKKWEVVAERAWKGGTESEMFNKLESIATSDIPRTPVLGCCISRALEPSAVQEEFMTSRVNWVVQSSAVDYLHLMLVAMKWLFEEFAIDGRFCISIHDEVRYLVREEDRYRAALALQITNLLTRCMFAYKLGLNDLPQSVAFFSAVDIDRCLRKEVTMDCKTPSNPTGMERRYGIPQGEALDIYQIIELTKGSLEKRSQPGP
The assay can be described thus: DNA polymerase inhibition assay, Pol-γ. The note with it: 1 h, 3H-dTTP incorporation. The gist of the method:
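Reactions contained 25 μM each dATP/dCTP/dGTP, 25 nM TTP plus 1 μCi ³H-TTP, 160 nM template/primer, and serially diluted test nucleotide (0–200 μM). Incubation was 1 h at 37°C, stopped with TCA (10% final). DNA was precipitated 40 min at 4°C, washed and scintillation-counted; inhibition was taken from reduced radioactivity.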

Molecules are shown by their SMILES. Marks after values point to notes of the source that are not given here. Some results are limits rather than exact numbers.

Chain of Human mitochondrial RNA polymerase (POLRMT) (O00411 42-1230): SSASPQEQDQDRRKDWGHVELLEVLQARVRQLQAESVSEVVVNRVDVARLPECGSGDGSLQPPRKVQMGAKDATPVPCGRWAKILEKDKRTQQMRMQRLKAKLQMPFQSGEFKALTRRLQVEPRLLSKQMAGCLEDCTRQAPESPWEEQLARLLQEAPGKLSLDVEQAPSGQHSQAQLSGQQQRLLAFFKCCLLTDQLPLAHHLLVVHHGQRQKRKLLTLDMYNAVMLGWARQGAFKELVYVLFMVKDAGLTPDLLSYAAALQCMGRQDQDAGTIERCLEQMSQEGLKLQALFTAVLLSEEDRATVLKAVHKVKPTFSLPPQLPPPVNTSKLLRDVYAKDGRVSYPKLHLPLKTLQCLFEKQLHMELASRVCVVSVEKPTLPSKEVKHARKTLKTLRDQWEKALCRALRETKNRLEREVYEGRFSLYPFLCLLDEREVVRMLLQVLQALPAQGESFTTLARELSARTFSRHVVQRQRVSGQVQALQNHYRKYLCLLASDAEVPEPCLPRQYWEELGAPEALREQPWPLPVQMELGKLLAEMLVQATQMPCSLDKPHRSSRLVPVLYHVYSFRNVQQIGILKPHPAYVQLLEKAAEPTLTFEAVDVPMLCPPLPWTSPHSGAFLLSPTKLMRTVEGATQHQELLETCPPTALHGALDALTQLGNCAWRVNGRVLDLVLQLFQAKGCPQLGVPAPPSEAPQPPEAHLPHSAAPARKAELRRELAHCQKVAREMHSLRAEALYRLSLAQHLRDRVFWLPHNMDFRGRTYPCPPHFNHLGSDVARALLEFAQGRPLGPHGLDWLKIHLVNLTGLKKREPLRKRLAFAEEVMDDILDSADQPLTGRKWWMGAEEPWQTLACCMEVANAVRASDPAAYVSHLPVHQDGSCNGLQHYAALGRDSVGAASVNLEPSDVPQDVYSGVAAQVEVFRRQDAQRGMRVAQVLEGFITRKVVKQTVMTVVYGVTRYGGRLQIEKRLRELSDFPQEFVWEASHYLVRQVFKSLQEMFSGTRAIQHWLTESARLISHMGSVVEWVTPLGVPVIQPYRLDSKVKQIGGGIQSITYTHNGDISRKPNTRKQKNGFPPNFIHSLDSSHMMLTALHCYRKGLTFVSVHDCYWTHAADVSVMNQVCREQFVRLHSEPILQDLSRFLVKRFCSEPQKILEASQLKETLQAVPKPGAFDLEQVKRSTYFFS

The IC50 is the concentration that inhibits the measured activity by half. A higher IC50 goes with a need for much substance. As a reminder, the IC90 is the concentration at which the effect reaches the 90% level. Read a high IC90 as weaker potency. Turning to `Nc1ncnc2c1ncn2[C@@H]1O[C@H](COP(=O)(O)OP(=O)(O)OP(=O)(O)O)[C@@H](O)[C@H]1F` [2′-F-ATP], the “% 2′-F product” value in assay [1] (F only) is listed as 42.6^a %; in assay [1] (Native:F ratio 1:1) it was “ND (not detected (integration peak area <1.0%))”; in assay [1] (Native:F ratio 1:10) it was “ND (not detected (integration peak area <1.0%))”; in assay [1] (Native:F ratio 1:100), “ND (not detected (integration peak area <1.0%))”. Moreover, the “% Native product” value in assay [1] (Native only (no 2′-F-NTP)) was 69.2^a %; in assay [1] (Native:F ratio 1:1) it was 67.8^a %; in assay [1] (Native:F ratio 1:10) it was 63.5^a %; in assay [1] (Native:F ratio 1:100) it was 51.4^a %. The half-maximal inhibitory concentration (IC50) is 175 µM in assay [2] and over 200 µM in assay [3]. For the same molecule, the IC90 in assay [2] and in assay [3] was over 200 µM throughout.

Turning to `Nc1ccn([C@@H]2O[C@H](COP(=O)(O)OP(=O)(O)OP(=O)(O)O)[C@@H](O)[C@H]2F)c(=O)n1` [2′-F-CTP], the “% 2′-F product” value in assay [1] (F only) was 58.7^a %; in assay [1] (Native:F ratio 1:1) it was “ND (not detected (integration peak area <1.0%))”; in assay [1] (Native:F ratio 1:10) it was “ND (not detected (integration peak area <1.0%))”; in assay [1] (Native:F ratio 1:100), 9.1^b %. In addition, the “% Native product” value in assay [1] (Native only (no 2′-F-NTP)) is 48.8^a %; in assay [1] (Native:F ratio 1:1) it was 39.3^a %; in assay [1] (Native:F ratio 1:10), 43.7^a %; in assay [1] (Native:F ratio 1:100) it was 37.0^b %. Also, the IC50 in assay [2] and in assay [3] was over 200 µM in each case. The 90% effect concentration (IC90) in assay [2] and in assay [3] was over 200 µM each time.

Regarding `Nc1nc2c(ncn2[C@@H]2O[C@H](COP(=O)(O)OP(=O)(O)OP(=O)(O)O)[C@@H](O)[C@H]2F)c(=O)[nH]1` [2′-F-GTP], the “% 2′-F product” value is 78.9^a % in assay [1] (F only), “ND (not detected (integration peak area <1.0%))” in assay [1] (Native:F ratio 1:1), “ND (not detected (integration peak area <1.0%))” in assay [1] (Native:F ratio 1:10) and 8.9^b % in assay [1] (Native:F ratio 1:100). Besides, the “% Native product” value was 95.0^a % in assay [1] (Native only (no 2′-F-NTP)), 96.4^a % in assay [1] (Native:F ratio 1:1), 83.4^a % in assay [1] (Native:F ratio 1:10) and 69.2^b % in assay [1] (Native:F ratio 1:100). In addition, the IC50 in assay [2] and in assay [3] was over 200 µM each time. For the same molecule, the IC90 in assay [2] and in assay [3] was over 200 µM in each case.

For `O=c1ccn([C@@H]2O[C@H](COP(=O)(O)OP(=O)(O)OP(=O)(O)O)[C@@H](O)[C@H]2F)c(=O)[nH]1` [2′-F-UTP], the “% 2′-F product” value is 31.8^a % in assay [1] (F only), “ND (not detected (integration peak area <1.0%))” in assay [1] (Native:F ratio 1:1), “ND (not detected (integration peak area <1.0%))” in assay [1] (Native:F ratio 1:10) and “ND (not detected (integration peak area <1.0%))” in assay [1] (Native:F ratio 1:100). Moreover, the “% Native product” value in assay [1] (Native only (no 2′-F-NTP)) is given as 40.8^a %; in assay [1] (Native:F ratio 1:1) it was 32^a %; in assay [1] (Native:F ratio 1:10), 45.3^a %; in assay [1] (Native:F ratio 1:100) it was 35.6^a %. Moreover, the values for the concentration for half-maximal inhibition (IC50) in assay [2] and in assay [3] were 91.6 µM and over 200 µM, respectively. Besides, the IC90 in assay [2] and in assay [3] was over 200 µM each time.

Turning to `O=c1[nH]c(=O)n([C@@H]2O[C@H](COP(=O)(O)OP(=O)(O)OP(=O)(O)O)[C@@H](O)[C@@H]2F)cc1I` [FIAU-TP, fialuridine triphosphate, reference compound], the “% 2′-F product” value is listed as 21.0^a % in assay [1] (F only), “ND (not detected (integration peak area <1.0%))” in assay [1] (Native:F ratio 1:1), “ND (not detected (integration peak area <1.0%))” in assay [1] (Native:F ratio 1:10) and 1.1^b % in assay [1] (Native:F ratio 1:100). Also, the “% Native product” value in assay [1] (Native only (no 2′-F-NTP)) is recorded as 34.6^a %; in assay [1] (Native:F ratio 1:1) it was 25.1^a %; in assay [1] (Native:F ratio 1:10) it was 25.4^a %; in assay [1] (Native:F ratio 1:100) it was 24.10^b %. Besides, the results for the half-maximal inhibitory concentration (IC50) in assay [2] and in assay [3] were 0.37 µM and 1.04 µM, respectively. The values for the IC90 in assay [2] and in assay [3] were 5.56 µM and 13.4 µM, respectively.

For the origin of these results see publication PMC6468299 (Nucleic Acids Research, 2019).
